Experimental data from ChEMBL document CHEMBL1148422, “N-isoquinolin-5-yl-N'-aralkyl-urea and -amide antagonists of human vanilloid receptor 1” (Bioorg Med Chem Lett, 2004).

Legend:
[1] = molecular target: T1, Transient receptor potential cation channel subfamily V member 1 (Homo sapiens, UniProt Q8NER1); assay: Antagonistic activity towards human vanilloid receptor subtype 1 expressed in HEK293 cell […], as inhibition of agonist-induced intracellular [Ca2+] levels.; assay type: functional, cell-based
[2] = molecular target: T1, Transient receptor potential cation channel subfamily V member 1; assay: Binding affinity towards human vanilloid receptor subtype 1 expressed in HEK293 cell membrane using [3H]-RTX as radioligand.; assay type: cell membranes
Procedure, shortened: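 Membranes from hVR1/HEK293 cells homogenized twice with a Polytron in 20 mM HEPES pH 7.4 with 5.8 mM NaCl, 320 mM sucrose, 2 mM MgCl2, 0.75 mM CaCl2 and 5 mM KCl. Spun at 3000 rpm for 10 min; supernatant spun at 18,000 rpm for 20 min; pellet taken up in assay buffer.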

T1 sequence (Q8NER1 whole entry): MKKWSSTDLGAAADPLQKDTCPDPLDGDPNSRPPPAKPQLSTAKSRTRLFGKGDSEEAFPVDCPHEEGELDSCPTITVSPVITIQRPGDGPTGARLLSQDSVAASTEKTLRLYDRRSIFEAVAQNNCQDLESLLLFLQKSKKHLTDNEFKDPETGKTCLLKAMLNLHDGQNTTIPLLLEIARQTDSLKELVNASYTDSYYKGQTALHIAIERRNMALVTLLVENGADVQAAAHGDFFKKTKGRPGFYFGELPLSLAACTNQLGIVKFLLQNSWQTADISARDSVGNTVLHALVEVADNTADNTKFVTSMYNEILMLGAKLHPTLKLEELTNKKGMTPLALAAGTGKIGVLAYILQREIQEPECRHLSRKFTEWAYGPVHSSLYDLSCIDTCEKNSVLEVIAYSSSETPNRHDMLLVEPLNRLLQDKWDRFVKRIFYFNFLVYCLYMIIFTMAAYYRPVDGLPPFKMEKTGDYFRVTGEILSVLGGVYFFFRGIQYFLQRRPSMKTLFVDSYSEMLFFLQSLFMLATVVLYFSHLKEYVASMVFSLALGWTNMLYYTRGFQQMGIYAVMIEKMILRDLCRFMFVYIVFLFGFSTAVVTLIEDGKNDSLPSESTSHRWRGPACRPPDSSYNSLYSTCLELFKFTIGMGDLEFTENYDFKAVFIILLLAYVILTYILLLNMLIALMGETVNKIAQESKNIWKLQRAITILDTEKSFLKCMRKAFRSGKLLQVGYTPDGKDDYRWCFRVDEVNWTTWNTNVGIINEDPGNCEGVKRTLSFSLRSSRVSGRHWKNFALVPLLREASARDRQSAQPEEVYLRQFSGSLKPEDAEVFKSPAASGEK

O=C(NCc1ccc(OC(F)(F)F)cc1)Nc1cccc2cnccc12 gave an IC50 [1] of 3 nM and a Ki [2] of 1.3 nM.
In the case of O=C(NCc1ccc(Cl)cc1)Nc1cccc2cnccc12, the IC50 [1] is reported as 6 nM.
CCCCCc1ccc(C(=O)Nc2cccc3cnccc23)cc1 was tested, and the IC50 [1] was 2400 nM and the Ki [2] was 71 nM.
O=C(NCc1ccc(Cl)c(C(F)(F)F)c1)Nc1cccc2cnccc12 was tested, and the IC50 [1] was 6 nM and the Ki [2] was 0.8 nM.
With O=C(NCCc1ccc(C(F)(F)F)cc1)Nc1cccc2cnccc12 the IC50 [1] was 19 nM and the Ki [2] was 22 nM.
With O=C(NCCc1ccc(Cl)c(Cl)c1)Nc1cccc2cnccc12 the IC50 [1] was 10 nM and the Ki [2] was 17 nM.
With O=C(NCCc1ccccc1)Nc1cccc2cnccc12 the IC50 [1] was 1000 nM.
For COc1ccc(CCNC(=O)Nc2cccc3cnccc23)cc1, the IC50 [1] was 680 nM.
O=C(NCc1ccc(C(F)(F)F)cc1)Nc1cccc2cnccc12 was tested, and the IC50 [1] was 3 nM and the Ki [2] was 5 nM.
Compound O=C(Nc1ccc(Cl)c(Cl)c1)Nc1cccc2cnccc12 has an IC50 [1] of 170 nM and a Ki [2] of 17 nM.
O=C(CCc1ccc(C(F)(F)F)cc1)Nc1cccc2cnccc12 was tested, and the IC50 [1] was 38 nM and the Ki [2] was 60 nM.
In the case of CCC(C)(C)c1ccc(CCC(=O)Nc2cccc3cnccc23)cc1, the IC50 [1] is reported as 13 nM and the Ki [2] is reported as 4 nM.
With O=C(NCc1ccc(Cl)c(Cl)c1)Nc1cccc2cnccc12 the IC50 [1] was 4 nM and the Ki [2] was 9 nM.
In the case of CC(C)(C)c1ccc(/C=C/C(=O)Nc2cccc3cnccc23)cc1, the IC50 [1] is reported as 5 nM and the Ki [2] is reported as 1.2 nM.
O=C(NCCc1ccc(OC(F)(F)F)cc1)Nc1cccc2cnccc12 gave an IC50 [1] of 11 nM.
Work on CCCCc1ccc(NC(=O)Nc2cccc3cnccc23)cc1 yielded an IC50 [1] of 490 nM and a Ki [2] of 330 nM.
Work on O=C(/C=C/c1ccccc1)Nc1cccc2cnccc12 yielded an IC50 [1] of 1500 nM.
O=C(Nc1cccc(C(F)(F)F)c1)Nc1cccc2cnccc12 was tested, and the IC50 [1] was 32 nM and the Ki [2] was 19 nM.
With O=C(NCCc1cccc(C(F)(F)F)c1)Nc1cccc2cnccc12 the IC50 [1] was 19 nM.
With CC(C)(C)c1ccc(CCC(=O)Nc2cccc3cnccc23)cc1 the IC50 [1] was 410 nM and the Ki [2] was 11 nM.
In the case of O=C(Nc1cc(C(F)(F)F)cc(C(F)(F)F)c1)Nc1cccc2cnccc12, the IC50 [1] is reported as 32 nM and the Ki [2] is reported as 1.4 nM.
Work on O=C(NCc1cccc(C(F)(F)F)c1)Nc1cccc2cnccc12 yielded an IC50 [1] of 11 nM and a Ki [2] of 23 nM.
CC(C)(C)c1ccc(CNC(=O)Nc2cccc3cnccc23)cc1 showed an IC50 [1] of 3 nM and a Ki [2] of 0.3 nM.
COc1ccc(CNC(=O)Nc2cccc3cnccc23)cc1 gave an IC50 [1] of 45 nM.
For CC(C)(C)c1ccc(CCNC(=O)Nc2cccc3cnccc23)cc1, the IC50 [1] was 3 nM.
